≈ marks a conversion by molar mass, not a printed value.
Columns and labels:
[1] = system: Mycobacterium tuberculosis; assay: Antitubercular activity against Mycobacterium tuberculosis H37Rv after 7 days by microplate alamar blue assay; assay type: functional; conditions: 168 h
Outline: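 Microplate alamar blue assay on M. tuberculosis H37Rv. The MIC is the lowest concentration that reduces fluorescence by ≥90% relative to the mean of replicate bacterium-only controls.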

[2] = Selectivity index, ratio of IC50 for African green monkey Vero cells to MIC for Mycobacterium tuberculosis H37Rv
Vero = assay: Cytotoxicity against African green monkey Vero cells assessed as growth inhibition after 48 hrs by MTT assay; assay type: ADME, cell-based; conditions: Chlorocebus sabaeus
[3] = Elimination half life in CD1 mouse at 10 mg/kg, po measured over 24 hrs by HPLC/MS/MS method; assay type: ADME, organism-based; conditions: in vivo, read-out: beta t1/2
H9c2 = assay: Inhibition of mitochondrial protein synthesis in rat H9c2 cells after 5 days by In-Cell ELISA; conditions: H9c2, 120 h

Q: Which MIC90 [1] does the source give for `CC(=O)NC[C@@H]1OC(=O)N2c3cc(F)c(C4=CCN(C(=O)C5CCCC5)CC4)cc3OC[C@@H]12` here?
A: The MIC90 was 7.94 µg/mL (≈ 17.4 µM).

Q: With `O=C1O[C@@H](Cn2ccnn2)[C@@H]2COc3cc(C4=CCN(CCO)CC4)c(F)cc3N12` as the compound, how does the MIC90 [1] read?
A: Its MIC90 is 7.96 µg/mL (≈ 19.2 µM).

Q: With `O=C(NC[C@@H]1OC(=O)N2c3cc(F)c(C4=CCN(C(=O)CO)CC4)cc3OC[C@@H]12)C1CCC1` as the compound, how does the selectivity ratio [2] read?
A: Its selectivity ratio is 39.

Q: What about the IC50 (Vero) of the same compound?
A: The IC50 was greater than 64 µg/mL.

Q: What about the MIC90 [1] of the same compound?
A: The MIC90 was 1.68 µg/mL (≈ 3.66 µM).

Q: Which results are given for `CC(=O)NC[C@@H]1OC(=O)N2c3ccc(C4=CCN(C(=O)CO)CC4)cc3OC[C@@H]12`?
A: selectivity ratio [2]: 19; IC50 (Vero): 13.8 µg/mL (≈ 34.3 µM); MIC90 [1]: 0.725 µg/mL (≈ 1.81 µM)

Q: Which selectivity ratio [2] does the source give for `CC(=O)NC[C@@H]1OC(=O)N2c3cc(F)c(C4=CCN(C(=O)CN)CC4)cc3OC[C@@H]12.Cl` here?
A: Its selectivity ratio is 87.

Q: What about the IC50 (Vero) of the same compound?
A: Its IC50 is greater than 64 µg/mL.

Q: And the MIC90 [1]?
A: Its MIC90 is 0.732 µg/mL.

Q: With `CC(=O)NC[C@@H]1OC(=O)N2c3cc(F)c(C4CCN(C(=O)CO)CC4)cc3OC[C@@H]12` as the compound, how does the selectivity ratio [2] read?
A: The selectivity ratio was 17.

Q: What about the IC50 (Vero) of the same compound?
A: Its IC50 is greater than 64 µg/mL.

Q: And the MIC90 [1]?
A: The MIC90 was 3.81 µg/mL (≈ 9.05 µM).

Q: For `O=C(CO)N1CC=C(c2cc3c(cc2F)N2C(=O)O[C@@H](CNC(=O)C(F)(F)F)[C@@H]2CO3)CC1`, which selectivity ratio [2] is on record?
A: Its selectivity ratio is 55.

Q: What about the IC50 (Vero) of the same compound?
A: The IC50 was greater than 64 µg/mL.

Q: And the MIC90 [1]?
A: The MIC90 was 1.16 µg/mL (≈ 2.45 µM).

Q: For `O=C1O[C@@H](CNC(=O)C(F)(F)F)[C@@H]2COc3cc(C4=CCN(CCO)CC4)c(F)cc3N12`, which selectivity ratio [2] is on record?
A: The selectivity ratio was 33.

Q: And the IC50 (Vero)?
A: The IC50 was greater than 64 µg/mL.

Q: And the MIC90 [1]?
A: The MIC90 was 1.92 µg/mL (≈ 4.17 µM).

Q: Which MIC90 [1] does the source give for `CC(=O)NC[C@@H]1OC(=O)N2c3cc(F)c(C4=CCN(C(=O)[C@@H]5CCCN5)CC4)cc3OC[C@@H]12.Cl` here?
A: Its MIC90 is 7.12 µg/mL.

Q: For `CC(=O)NC[C@@H]1OC(=O)N2c3cc(F)c(C4=CCN(C(=O)[C@@H]5CCCO5)CC4)cc3OC[C@@H]12`, which MIC90 [1] is on record?
A: Its MIC90 is 5.53 µg/mL (≈ 12 µM).

Q: Which MIC90 [1] does the source give for `CC(=O)NC[C@@H]1OC(=O)N2c3cc(F)c(C4=CCN(C(=O)C5CC5)CC4)cc3OC[C@@H]12` here?
A: Its MIC90 is 6.4 µg/mL (≈ 14.9 µM).

Q: With `NNC(=O)c1ccncc1` [ISONIAZID] as the compound, how does the MIC90 [1] read?
A: Its MIC90 is 0.037 µg/mL (≈ 0.27 µM).

Q: Which half-life [3] does the source give for `CC(=O)NC[C@H]1CN(c2ccc(N3CCOCC3)c(F)c2)C(=O)O1` [LINEZOLID] here?
A: Its half-life is less than 1 h.

Q: What about the selectivity ratio [2] of the same compound?
A: The selectivity ratio was 197.

Q: What about the IC50 (Vero) of the same compound?
A: Its IC50 is greater than 64 µg/mL.

Q: What about the MIC90 [1] of the same compound?
A: The MIC90 was 0.304 µg/mL (≈ 0.901 µM).

Q: What about the IC50 (H9c2) of the same compound?
A: The IC50 was 8.71 µM.

Q: What does the source list for `O=C([C@@H](O)CO)N1CC=C(c2c(F)cc(N3C[C@H](COc4ccon4)OC3=O)cc2F)CC1` [POSIZOLID]?
A: selectivity ratio [2]: 62; IC50 (Vero): > 64 µg/mL; MIC90 [1]: 1.02 µg/mL (≈ 2.2 µM)

Q: Which MIC90 [1] does the source give for `CO[C@H]1/C=C/O[C@@]2(C)Oc3c(C)c(O)c4c(O)c(c(/C=N/N5CCN(C)CC5)c(O)c4c3C2=O)NC(=O)/C(C)=C\C=C\[C@H](C)[C@H](O)[C@@H](C)[C@@H](O)[C@@H](C)[C@H](OC(C)=O)[C@@H]1C` [RIFAMPIN] here?
A: The MIC90 was 0.057 µg/mL (≈ 0.0693 µM).
